From PubChem
mABHD4 FP = ABHD4 (mouse) inhibition, primary FP screen; Q8VD66; 370,000 compounds, 0.54% hits; inhibition, % at 8.92 µM; AID 720543; purified mABHD4, FP-Rh probe fluorescence polarization;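 active = inhibition exceeding the mean over every tested compound plus 3 SD, cut at about 30% in these data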
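Assay system: wild-type mouse ABHD4 protein; compound: single nominal dose of 8.92 µM, 0.89% DMSO final; schedule: 45 min + 60 min at 25 °C; measured by: FP readout, ex 525 nm / em 598 nm; evaluation: % inhibition of FP-Rh probe binding versus controls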
SIAE inh = blocks human sialic acid acetylesterase; inhibition, % at 9.66 µM; 370,000 compounds, 0.69% hits; Q9HAT2; SIAE FP-Rh probe binding, fluorescence polarization; AID 1053197;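 active = inhibition above a cutoff: mean of compounds within the control limits plus 3 SD of those, cut at about 17% in these data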
rCAG RNA binder = binds r(CAG) RNA repeats; r(CAG) RNA repeat, TO-PRO-1 dye displacement fluorescence; inhibition, % at 3 µM; 370,000 compounds, 1.3% hits;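 active = inhibition above the plate cutoff, the mean of all test compounds on that plate plus 3 SD, cut at about 35% in these data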;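 note: higher means more dye released from RNA so lower well fluorescence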
HTRA1 inhibitor = HTRA1 (human) protease inhibition. Q92743. recombinant HTRA1, FP-rhodamine activity-based probe, fluorescence polarization. inhibition, % at 5.96 µM. 340,000 compounds, 0.5% hits; in the data active = inhibition above about 36%
PRMT1 FP inh = PRMT1 (human) inhibition, primary screen; recombinant PRMT1, activity-based probe fluorescence polarization; Q99873; inhibition, % at 2.79 µM; 370,000 compounds, 1.3% hits;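 active = inhibition above about 21% made by adding two undisclosed values, limit read from the data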
Target sequence (Q99873 whole entry, looked up): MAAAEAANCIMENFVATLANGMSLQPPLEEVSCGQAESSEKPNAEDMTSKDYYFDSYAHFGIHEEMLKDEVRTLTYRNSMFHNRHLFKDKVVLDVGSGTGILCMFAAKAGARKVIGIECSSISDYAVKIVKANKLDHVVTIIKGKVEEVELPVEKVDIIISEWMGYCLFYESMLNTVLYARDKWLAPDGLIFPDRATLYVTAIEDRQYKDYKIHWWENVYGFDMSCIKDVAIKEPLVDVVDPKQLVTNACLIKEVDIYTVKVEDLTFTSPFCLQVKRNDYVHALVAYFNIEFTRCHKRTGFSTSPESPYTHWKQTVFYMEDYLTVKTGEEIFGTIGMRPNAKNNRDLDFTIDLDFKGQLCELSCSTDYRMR
TCR-CD3 inh = inhibitors of human TCR-CD3 interaction | TAMRA-labeled TCR probe fluorescence, biochemical | inhibition, % at 9.4 µM | 360,000 compounds, 0.37% hits | AID 651800; in the data active = inhibition above about 19%;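 note: recombinant mutant TCR 2C K166C tagged with TAMRA read by polarization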
rCAG binder conf = r(CAG) RNA repeat binding, confirmation; shares compounds with rCAG RNA binder; TO-PRO-1 dye displacement fluorescence; inhibition, % at 3 µM; 4,300 compounds, 70% hits; AID 652065;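 active = inhibition above a per-plate cutoff, the mean inhibition of sample wells plus 3 SD, cut at about 35% in these data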;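 note: loss of TO-PRO-1 fluorescence as compound displaces dye from 1x1 AA loop RNA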
dCAG dye counter = counter-screen for rCAG RNA binders: DNA CAG dye complex inhibitors. 4,300 compounds, 94% hits. d(CAG) DNA oligo TO-PRO-1 dye displacement, fluorescence. inhibition, % at 3 µM. shares compounds with rCAG RNA binder. AID 652068;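 active = inhibition above its plate's cutoff, the mean test-well inhibition plus 3 SD, cut at about 4.8% in these data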;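 note: hits displace the dye from DNA and so lower well fluorescence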
Numbers stand for hits; 0 = inactive; - = no result given; ! = not confirmed by another sample. Rows were chosen to be rich in hits. Some 3.5% of all compounds tested hit in one or more screens of this group.

SMILES	mABHD4 FP	SIAE inh	rCAG RNA binder	HTRA1 inhibitor	PRMT1 FP inh	TCR-CD3 inh	rCAG binder conf	dCAG dye counter
CCc1ccc([C@H]2C(C(=O)O)=C[C@@H](C(C)(C)C)N2S(=O)(=O)c2ccc(C)cc2)cc1	0	0	52	0	0	0	49	18
COC(=O)[C@]12C[C@H](CC(=O)NCC3CCCCC3)C(=O)N(Cc3cccc4ccccc34)C1=C[C@H](COCc1ccccc1)O[C@@H]2C	0	0	0	-	0	-	-	-
O=S(=O)(Nc1cccc(S(=O)(=O)N2CCCC2)c1)c1ccc(Cl)cc1	0	0	35.8	0	0	0	0	6.5
COc1ccc(Oc2ccc(/C=C/C(=O)c3ccc(O)cc3)cc2[N+](=O)[O-])cc1	0	0	37	0	0	0	0	11
CCc1ccc(N=C2NC(=O)/C(=C/c3ccc(OCC(=O)O)cc3)S2)cc1	0	0	49	0	0	0	40	10
COc1ccc2c(c1)CNC2CS(=O)(=O)NCC(C)C (stereo unspecified)	0	0	0	-	0	-	-	-
COC(=O)C1=C(C)N(Cc2cccc(C(F)(F)F)c2)C(=NCc2ccc3c(c2)OCO3)NC1CCc1ccccc1 (stereo unspecified)	0	0	0	-	0	0	-	-
O=C(Nc1cc(S(=O)(=O)Nc2ccc(Cl)cc2)ccc1O)c1ccc(S(=O)(=O)N2CCCCCC2)cc1	0	0	46.7	0	0	0	73.4	37.7
CCC[C@H]1[C@@H](OC(=O)NCc2ccc(Cl)cc2)CC[C@@]23CCCN2C(=O)CCC[C@@H]13	0	0	-	-	0	-	-	-
CS(=O)(=O)c1ccc2nc(NC(=O)c3ccc(NS(=O)(=O)c4ccc(F)c(F)c4)cc3)sc2c1	0	0	36	0	0	0	66	27
CCCC(=O)OC12CCCN(C1)/C(=C/c1cccc(Cl)c1)C2 (stereo unspecified)	0	0	0	-	0	-	-	-
O=C1c2ccccc2-c2n[nH]c(=O)c3ccc(N4CCCCC4)c1c23	0	0	37.2	0	0	0	0	6.8
Cc1ccc(NC(=O)CN(C)C(=O)c2cc(-c3ccco3)nc3ccccc23)cc1	0	0	35	0	0	0	0	8.7
COC(=O)C1CN(C2CC2)CCS(=O)(=O)N1Cc1cn(Cc2ccc(C)cc2)nn1 (stereo unspecified)	0	0	0	-	0	-	-	-
Cc1cc(C)cc(N(CC(=O)NC2CCC(C)CC2)S(=O)(=O)c2ccc(C(C)(C)C)cc2)c1 (stereo unspecified)	0	0	0	-	0	-	-	-
CCC(=O)OC1(C)C(=O)C2=COC(c3ccc(OC)cc3)=CC2=C(Br)C1=O (stereo unspecified)	0	0	0	0	0	0	-	-
COc1cc(CCc2ccccc2)c(C(=O)O)c(O)c1C/C=C(/C)CCC=C(C)C	0	0	93	0	0	0	82	47
COc1cccc(C(NC(C)=O)c2ccc3cccnc3c2O)c1 (stereo unspecified)	0	0	0	0	0	0	-	-
O=C(O)c1cccc(Nc2nc3ccccc3nc2NS(=O)(=O)c2ccccc2)c1	0	0	36	0	0	0	39	12
Fc1cccc(CNC2CCC23CCC(c2ccccc2)CC3)c1 (stereo unspecified)	0	0	-	-	0	-	-	-
CCOc1ccc(Cc2c(C)[nH]c3ccc(C(=O)O)cc3c2=S)cc1	0	0	36	0	0	0	0	7.6
CC(C)[C@H]1/C(=C/C2CC2)N2C(=O)C[C@H](c3ccccc3)N=C2N1C	0	0	-	-	0	-	-	-
Cc1cc(C(=O)O[C@@H]2CCC[C@@]3(C(=O)N(Cc4ccccc4)c4ccccc43)[C@H]2NC(=O)CCc2ccccc2)no1	0	0	0	-	0	-	-	-
O=C(OCc1cn(Cc2cc(F)ccc2F)nn1)N1CCOCC1	0	0	0	-	0	-	-	-
O=C(N/N=C/c1cc(Br)cc(Br)c1O)c1cccc(S(=O)(=O)N2CCOCC2)c1	0	0	0	0	0	0	-	-
SMILES	mABHD4 FP	SIAE inh	rCAG RNA binder	HTRA1 inhibitor	PRMT1 FP inh	TCR-CD3 inh	rCAG binder conf	dCAG dye counter
CCOc1ccc(-c2ccc(/C=C3/C(=N)N4C(C)=CSC4=NC3=O)o2)c([N+](=O)[O-])c1	0	0	49	0	0	0	0	12
CC(C)c1ccc(/C=C/c2[nH]c(=O)[nH]c(=O)c2[N+](=O)[O-])cc1	0	0	40	0	0	0	0	0
CC1CCCCN1C(=O)c1ccc(CNC(=O)c2cccc(Br)c2)cc1 (stereo unspecified)	0	0	0	-	0	-	-	-
CCn1cc(C(=O)NC(C)C)c(=O)c2cc(F)c(N3CCN(C(=O)c4ccco4)CC3)cc21	0	0	0	0	0	0	-	-
O=C(O)c1ccccc1-c1ccccc1C(=O)Nc1ccc2c(c1)oc(=O)c1ccccc12	0	0	66	0	0	0	65	24
COc1ccc(NS(=O)(=O)c2cccc(C(=O)NCC(c3ccccc3)N(C)C)c2)cc1 (stereo unspecified)	0	0	0	0	0	0	-	-
COc1cc(C(c2c(C(=O)O)[nH]c3ccccc23)c2c(C(=O)O)[nH]c3ccccc23)ccc1OCc1ccccc1	50	0	94	0	0	0	90	68
Cc1nn(C)cc1NC(=O)C[C@H]1CC[C@H]2[C@@H](COc3ccc(NC(=O)Nc4ccccc4)cc3C(=O)N2C)O1	0	0	0	-	0	-	-	-
N#C/C(=C(/O)COC(=O)c1ccc(C#N)cc1)c1nc2ccccc2s1	0	0	38	0	0	0	40	17
O=C(O)c1ccc(Nc2nc3ccccc3nc2NS(=O)(=O)c2ccc(F)cc2)cc1	0	0	41	0	0	0	53	21
COc1ccc(OC)c(Nc2nc(NCCO)c3ccccc3n2)c1	0	0	0	0	0	0	-	-
Cc1ccc(S(=O)(=O)NN=Cc2c(O)ccc3ccccc23)cc1	0	0	41	0	0	0	46	15
CC(c1ccco1)N(C(=O)c1ccccc1NS(=O)(=O)c1cc([N+](=O)[O-])ccc1Cl)c1ccccn1 (stereo unspecified)	0	0	58	0	0	0	53	21
COc1ccccc1CNC(=O)N1CCN(Cc2nc3ccccc3c(=O)[nH]2)CC1	0	0	0	-	0	-	-	-
CC(C)CCN1C(=O)COc2ccccc2C1c1nnnn1-c1ccc2c(c1)OCCO2 (stereo unspecified)	0	0	0	-	0	-	-	-
COc1ccc([N+](=O)[O-])cc1-c1[nH]c(-c2ccc(C(=O)O)cc2)nc1-c1ccccc1	0	0	55	0	0	0	48	16
Cn1c(N)c(C(=O)COC(=O)c2cc(-c3ccco3)nc3ccccc23)c(=O)n(C)c1=O	0	0	49	0	22	0	45	20
